Substitutions are numbered along the chain they refer to. Like-named read-outs stand apart in the source and are kept apart here.
Tests used:
human Hv1 H140A-D185H = molecular target: T1, human Hv1 H140A-D185H (Homo sapiens, UniProt Q96D96, D185H/H140A); test: Whole-cell voltage clamp, Zn^2+ modulation of GAQ gating; assay type: cell-based
T1 sequence (Q96D96 1-273 H140A/D185H): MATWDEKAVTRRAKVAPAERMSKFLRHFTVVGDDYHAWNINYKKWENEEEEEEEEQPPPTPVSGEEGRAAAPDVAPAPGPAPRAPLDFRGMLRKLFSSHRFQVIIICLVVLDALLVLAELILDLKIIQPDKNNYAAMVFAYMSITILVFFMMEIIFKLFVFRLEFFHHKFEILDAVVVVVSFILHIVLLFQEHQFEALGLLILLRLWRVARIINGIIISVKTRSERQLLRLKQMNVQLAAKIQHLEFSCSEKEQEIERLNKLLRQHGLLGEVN
How it was run: (§1)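 Whole-cell patch clamp at ~21°C. Pipette and bath (mM): ~80 TMA-MeSO3, 100 Bis-Tris, 8 HCl, pH 6.5, 310–320 mOsm. ZnCl2 was diluted into bath solution and applied by gravity superfusion, at least 2 min per change. Test step voltage was set per construct from its V0.5. G_STEP = end-of-step current/(V−V_REV). Effect = 1 − G_Zn/G_control, fitted to the Hill equation. IC50 and nH are means ± SEM from separate cells. ΔpIC50 was tested by unpaired t test, P<0.05.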

[1] = molecular target: T2, human Hv1 H193A (H^3.71A) (Homo sapiens, UniProt Q96D96, H193A); conditions: ref Ramsey et al., 2006; cited from earlier work
T2 sequence (Q96D96 1-273 H193A): T1 sequence (Q96D96 1-273 H140A/D185H) with A140H, H185D, H193A

[2] = molecular target: T2, human Hv1 H193A (H^3.71A); test: Whole-cell voltage clamp, Zn^2+ modulation of GAQ gating; assay type: cell-based
How it was run: as §1

human Hv1 D123H-H140A = molecular target: T3, human Hv1 D123H-H140A (Homo sapiens, UniProt Q96D96, D123H/H140A); test: as above; assay type: cell-based
T3 sequence (Q96D96 1-273 D123H/H140A): T1 sequence (Q96D96 1-273 H140A/D185H) with D123H, H185D
How it was run: as §1

human Hv1 D112H = molecular target: T4, human Hv1 D112H (Homo sapiens, UniProt Q96D96, D112H); test: Whole-cell voltage clamp, Zn^2+ modulation of GAQ gating; assay type: cell-based
T4 sequence (Q96D96 1-273 D112H): T1 sequence (Q96D96 1-273 H140A/D185H) with D112H, A140H, H185D
How it was run: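 Zn2+ effect was read from tail current, not end-of-step current. Whole-cell recording at ~21°C with pH 6.5 pipette and bath solutions (mM: ~80 TMA-MeSO3, 100 Bis-Tris, 8 HCl). ZnCl2 was diluted in bath solution and gravity-superfused, at least 2 min per change. Concentration–response was fitted to the Hill equation, with IC50 values from separate cells. ΔpIC50 was compared by unpaired Student's t test, P<0.05.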

[3] = molecular target: T5, human Hv1 D185H (D^3.61H) (Homo sapiens, UniProt Q96D96, D185H); test: Whole-cell voltage clamp, Zn^2+ modulation of GAQ gating; assay type: cell-based
T5 sequence (Q96D96 1-273 D185H): T1 sequence (Q96D96 1-273 H140A/D185H) with A140H
How it was run: as §1

human Hv1 H140A-H193A = molecular target: T6, human Hv1 H140A-H193A (Homo sapiens, UniProt Q96D96, H140A/H193A); conditions: double mutant; ref Ramsey et al., 2006; cited from earlier work
T6 sequence (Q96D96 1-273 H140A/H193A): T1 sequence (Q96D96 1-273 H140A/D185H) with H185D, H193A

[4] = VSTEP 120 mV, calculated as log (IC50)
[5] = read-out: IC50, fit of the mean data to a Hill function, Fig. 4D

With `[Cl-].[Cl-].[Zn+2]` [Zn^2+, ZnCl2] the “nH, fit of the mean data to a Hill function” value (from here on “nH, fit of the mean data”) (human Hv1 H140A-D185H; Fig. 4D) was 0.6, the “Mean ΔpIC50 = (pIC50_1 - pIC50_2)” value (human Hv1 H140A-D185H; H140A-D185H vs D185H) was −0.42 and the “Mean ΔpIC50 = (pIC50_1 - pIC50_2)” value (human Hv1 H140A-D185H; H140A-D185H vs H140A) was 0.54. The Hill value (human Hv1 H140A-D185H; VSTEP 120 mV) was 0.81, the pIC50 (human Hv1 H140A-D185H; [4]) was −4.96 and the IC50 (human Hv1 H140A-D185H; [5]) was 18 µM. The “decrease of Zn^2+ potency by single mutation” value [1] was 10- to 30 fold, the “nH, fit of the mean data” value ([2]; Fig. 2C) was 1.0 and the “Mean ΔpIC50 = (pIC50_1 - pIC50_2)” value ([2]; H193A vs WT) was −1.37. For the same compound, the Hill value ([2]; VSTEP 100 mV) was 1.04, the pIC50 ([2]; VSTEP 100 mV, calculated as log (IC50)) was −4.06 and the IC50 ([2]; read-out: IC50, fit of the mean data to a Hill function, Fig. 2C) was 82.2 µM. For the same compound, the “Mean ΔpIC50 = (pIC50_1 - pIC50_2)” value (human Hv1 D123H-H140A; D123H-H140A vs H140A) was 0.36, the “nH, fit of the mean data” value (human Hv1 D123H-H140A; Fig. 4B) was 0.5 and the Hill value (human Hv1 D123H-H140A; VSTEP 80 mV) was 0.58. For the same compound, the pIC50 (human Hv1 D123H-H140A; VSTEP 80 mV, calculated as log (IC50)) was −4.78, the IC50 (human Hv1 D123H-H140A; read-out: IC50, fit of the mean data to a Hill function, Fig. 4B) was 20.5 µM and the IC50 (human Hv1 D123H-H140A; read-out: Mean IC50 @ VSTEP, VSTEP 80 mV, pH 6.5, mean of fits in separate cells) was 18 µM. The “Mean ΔpIC50 = (pIC50_1 - pIC50_2)” value (human Hv1 D112H; D112H vs WT) was −2.1, the Hill value (human Hv1 D112H; VSTEP 130 mV, determined from tail current) was 0.56 and the pIC50 (human Hv1 D112H; VSTEP 130 mV, determined from tail current, calculated as log (IC50)) was −2.96. For the same compound, the IC50 (human Hv1 D112H; read-out: Mean IC50 @ VSTEP, VSTEP 130 mV, pH 6.5, determined from tail current) was 1140 µM, the “nH, fit of the mean data” value ([3]; Fig. 4D) was 0.6 and the Hill value ([3]; VSTEP 120 mV) was 0.77. For the same compound, the pIC50 [3, 4] was 5.38, the IC50 [3, 5] was 6.5 µM and the “Zn^2+ sensitivity” value (human Hv1 H140A-H193A) was “essentially insensitive to submillimolar”.
